Measurements taken from article PMC9976451 (The Journal of Biological Chemistry, 2023).
Like-named read-outs stand apart in the source and are kept apart here.

Key:
[1] = molecular target: T1, human BCKDK (Homo sapiens, UniProt O14874); assay: BCKDK biochemical assay; conditions: for maximum BCKDK inhibition in the biochemical assay: plateau of inhibition curve
Method in brief: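 BCKDK freed of MBP tag by TEV cleavage. 11-point half-log test compound series (final 300 μM to 3 nM, 1% DMSO), in duplicate. Reaction started with 50 nM lipoylated fusion substrate plus 15 or 200 μM ATP; 90 min at RT. EDTA stop; Eu-anti-His/anti-pE1/ULight TR-FRET read at 665 nm. IC50 from four-parameter logistic fit.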

[2] = molecular target: PDK1 (Homo sapiens, UniProt Q15118); assay: PDK1 biochemical assay
Chain of PDK1 (Q15118 29-436): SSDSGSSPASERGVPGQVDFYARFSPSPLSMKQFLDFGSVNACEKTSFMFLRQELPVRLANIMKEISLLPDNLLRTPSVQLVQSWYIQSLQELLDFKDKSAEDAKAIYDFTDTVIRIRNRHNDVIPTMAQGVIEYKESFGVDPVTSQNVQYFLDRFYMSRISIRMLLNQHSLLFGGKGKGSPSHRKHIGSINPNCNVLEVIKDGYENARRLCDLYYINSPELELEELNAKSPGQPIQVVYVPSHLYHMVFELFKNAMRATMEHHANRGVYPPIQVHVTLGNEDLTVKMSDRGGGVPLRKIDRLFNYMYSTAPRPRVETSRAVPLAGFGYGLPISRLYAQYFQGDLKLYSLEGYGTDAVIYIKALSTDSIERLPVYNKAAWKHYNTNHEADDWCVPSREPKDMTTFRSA
Method in brief: (§1)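 Kinetic fluorescence assay (ex 360/em 485 nm) at 30 °C for 240 min using N-terminal GST-tagged kinase at 10 nM. PDK1 (aa 1–436): 6.0 μM ATP, 15 μM AQT0895. PDK4 (aa 1–411): 97 μM ATP, AQT0872. Eleven threefold dilutions (100 μM–1.7 nM final, 2% DMSO), run in duplicate, with a 30 min preincubation before enzyme. No-enzyme background subtracted. IC50 by four-parameter fit of initial rates.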

[3] = molecular target: PDK4 (Homo sapiens, UniProt Q16654); assay: PDK4 biochemical assay
Chain of PDK4 (Q16654 whole entry): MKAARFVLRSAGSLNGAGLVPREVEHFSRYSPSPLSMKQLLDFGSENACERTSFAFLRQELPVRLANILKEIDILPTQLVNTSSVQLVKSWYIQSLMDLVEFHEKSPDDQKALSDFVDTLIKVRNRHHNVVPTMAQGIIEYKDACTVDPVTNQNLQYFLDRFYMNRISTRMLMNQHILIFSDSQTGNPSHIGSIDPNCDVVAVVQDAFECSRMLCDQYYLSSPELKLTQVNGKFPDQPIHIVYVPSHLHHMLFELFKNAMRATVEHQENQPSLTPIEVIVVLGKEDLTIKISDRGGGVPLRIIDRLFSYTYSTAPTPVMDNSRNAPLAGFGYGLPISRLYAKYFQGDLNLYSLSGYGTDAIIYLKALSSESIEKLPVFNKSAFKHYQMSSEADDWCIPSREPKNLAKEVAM
Method in brief: as §1

[4] = molecular target: BCKDK; conditions: read-out: Ki as ATP competitive inhibitor of BCKDK; cited from earlier work
[5] = tested on: BCKD–BCKDK complex purified from rat liver; conditions: read-out: in vitro IC50 to inhibit the BCKD–BCKDK complex, 500 μM ATP; cited from earlier work
[6] = molecular target: T1, human BCKDK; type: binding
Method in brief: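 BCKDK biotinylated with BirA during TEV cleavage, then immobilized. At least six twofold dilutions injected at 30 μl/min: 120 s association, ≥300 s dissociation. Double reference subtraction using blank injections. For competition, the same series was run with 20 μM radicicol or 20 μM BT2 in running buffer; reduced signal was read as shared site.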

[7] = molecular target: AT1R; conditions: read-out: AT1R Kd; cited from earlier work
[8] = Biochemical IC50, ATP concentration of 15 μM
[9] = Biochemical IC50 at 200 μM ATP, 200 μM ATP

Row | Structure (SMILES) | IC50 [1, 8] | IC50 [1, 9] | maximum BCKDK inhibition in the biochemical assay [1] | further results
1 | CCC1CN(Cc2ccc(-c3ccccc3-c3nnn[nH]3)cc2)c2ncccc2O1 (centres unmarked) [compound 1∗, 4-((2'-(1H-tetrazol-5-yl)-[1,1′-biphenyl]-4-yl)methyl)-2-ethyl-3,4-dihydro-2H-pyrido[3,2-b][1,4]oxazine] | – | – | – | IC50 ([1]; in vitro biochemical activity): 0.032 ± 2e-05 µM
2 | CCC1CN(Cc2ccc(-c3ccccc3-c3nnn[nH]3)cc2)c2ncccc2O1 (centres unmarked) [compound 1, 4-((2'-(1H-tetrazol-5-yl)-[1,1′-biphenyl]-4-yl)methyl)-2-ethyl-3,4-dihydro-2H-pyrido[3,2-b][1,4]oxazine] | 0.0069 ± 0.0025 µM | 0.021 ± 0.006 µM | 100% | –
3 | COc1ccc(-c2nnn[nH]2)cc1 [fragment 1, 5-(4-methoxyphenyl)-1H-tetrazole] | 205 ± 51 µM | 232 ± 28 µM | – | –
4 | O=C(O)c1sc2cc(Cl)ccc2c1Cl [BT2, 3,6-dichlorobenzo[b]thiophene-2-carboxylic acid] | 0.96 ± 0.33 µM | 0.9 ± 0.37 µM | ~75% | IC50 [2]: 79 µM
5 | CCCCC(=O)N(Cc1ccc(-c2ccccc2-c2nnn[nH]2)cc1)[C@H](C(=O)O)C(C)C [valsartan] | 1.7 ± 1.9 µM | 7.7 ± 4.4 µM | 100% | IC50 [3]: 78 µM; Ki [4]: 1.36 µM; IC50 [5]: 37.3 µM
6 | C[C@@H]1C[C@H]2O[C@@H]2/C=C\C=C\C(=O)Cc2c(Cl)c(O)cc(O)c2C(=O)O1 [radicicol] | 25 ± 3.8 µM | 110 ± 21 µM | 100% | Kd [6]: 1.47 µM
7 | CCC1CN(Cc2ccc(-c3ccccc3-c3nnn[nH]3)cc2)c2ncccc2O1 (racemic) [racemic, 4-((2'-(1H-tetrazol-5-yl)-[1,1′-biphenyl]-4-yl)methyl)-2-ethyl-3,4-dihydro-2H-pyrido[3,2-b][1,4]oxazine] | – | – | – | IC50 ([1]; in vitro biochemical activity): 0.011 ± 0.0025 µM
8 | Nc1ncnc2c1ncn2[C@@H]1O[C@H](COP(=O)(O)OP(=O)(O)OP(=O)(O)O)[C@@H](O)[C@H]1O [ATP] | – | – | – | Km ([1]; read-out: Km of ATP, determined in the biochemical assay format): 13.6 ± 0.32 µM
9 | CCCc1nc(C(C)(C)O)c(C(=O)O)n1Cc1ccc(-c2ccccc2-c2nnn[nH]2)cc1 [olmesartan acid] | – | – | – | Kd [7]: 0.0069 µM; IC50 ([1]; read-out: In vitro IC50, Supplementary Table 1, BDK inhibition): 43.7 µM
10 | Cc1ccc(-c2ccccc2-c2nnn[nH]2)cc1 [fragment 2, 5-(4′-methyl-[1,1′-biphenyl]-2-yl)-1H-tetrazole] | 37.3 ± 7.1 µM | 38.7 ± 3.7 µM | – | –
